Source: PubChem
Shown is part of a subset that was picked to be rich in hits.
MPTP block: mitochondrial permeability transition pore inhibitors, primary screen, biochemical, isolated mouse mitochondria, absorbance; Ca2+ swelling absorbance, 30 min; inhibition, % at 10 µM; hit rate 1.4% among 360,000;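 active = inhibition of 50% or more, scaled per plate between neutral and stimulator controls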;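 note: 0% = DMSO wells given calcium and 100% = 1 mM EGTA wells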
DTT redox prof: compounds producing H2O2 with reducing agent – biochemical, NIH compound library profiling, artefact control for MLSCN library redox annotation, primary screen; DTT-dependent redox cycling H2O2, phenol red/HRP absorbance; 100% = 100 µM peroxide control, 0% = buffer; activation, % at 10 µM; hit rate 0.03% among 200,000; AID 878, 2007;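 active = activation of at least 50% relative to the plate's high and low controls in the primary single-dose screen; inactive = activation below 50%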;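 note: compound incubated with DTT at 0.8 mM final as the reducing agent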
L major viab: Leishmania major promastigote growth inhibition, primary screen | Leishmania major promastigotes, resazurin fluorescence viability | inhibition, % at 10 µM | hit rate 9% among 200,000 | AID 1063, 2008; in the data active = inhibition above about 50%;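 note: promastigotes grown with compound for 44 hours at 28 °C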
T cruzi inh: inhibitors of intracellular T. cruzi growth, primary screen, luminescence, NIH3T3 host cells. T. cruzi beta-gal in NIH3T3, 90 h. inhibition, % (test concentration not listed). hit rate 1.4% among 300,000;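 active = mean inhibition across valid replicates above about 55%, limit read from the data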;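 note: signal also drops with host cell toxicity which is not excluded here; 0% = plate median of DMSO wells and 100% = zero luminescence signal; higher percent means less beta-gal luminescence so fewer parasites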
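System – NIH/3T3 host cells with β-galactosidase reporter T. cruzi · Doses – single 50 nL compound addition per well in DMSO · Reagent – 5000 T. cruzi trypomastigotes/well · Medium – Low-serum DMEM with 2% FBS · Timing – ≥90 h infection period, 3 h prior cell attachment · Evaluation – parasite load inhibition, % · Technique – GalScreen luminescence, 60 min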
Lipid droplet: inhibitors of hepatocyte lipid droplet formation, primary screen, imaging, high-throughput imaging, BODIPY stain | AML12 mouse hepatocytes, oleate lipid droplets | inhibition, % at 6.5 µM | hit rate 0.4% among 240,000 | AID 1656, 2009;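 active = lipid droplet intensity inhibited by at least 50%, with more than 500 cells counted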
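Technique: fluorescence imaging, 20x objective, two fields per well / Assay system: AML12 hepatocytes (mouse) / Measure: % inhibition of lipid droplet signal / Doses: 6.5 µM single-point dosing / Incubation: overnight exposure / Reagent: 100 µM oleic acid challenge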
L major 1uM: Leishmania major promastigote growth inhibition, confirmation, 1 µM repeat of primary hits; AID 1258, 2008; hit rate 13% among 1,100; inhibition, % at 1 µM; shares compounds with L major viab; L. major promastigote growth, resazurin fluorescence, 48 h;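 active = inhibition above about 50% in both repeat tests, limit read from the data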
Starred values were filed as active, the others as inactive.

`O=C(c1noc2c1CCCC2)N1CCC(CO)(Cc2ccccc2Cl)CC1` gave MPTP block -2, DTT redox prof 0, L major viab 5, T cruzi inh 6 and Lipid droplet -14.
Cc1ccc(NC(=O)c2ccc(F)cc2)cc1S(=O)(=O)N1CCCCCC1 was read as MPTP block -1, DTT redox prof -1, L major viab 49, T cruzi inh 25 and Lipid droplet -25.
Screening CC(=O)N1CCc2cc(Br)cc(S(=O)(=O)NCCCN(C)Cc3ccccc3)c21 returned MPTP block 0, T cruzi inh 6 and Lipid droplet -21.
For Cc1ccc(OCCCCn2ccnc2)c(Cl)c1 the results were MPTP block -1, DTT redox prof 3, L major viab 98*, T cruzi inh 61*, Lipid droplet 0 and L major 1uM 74*.
For CCCCc1c(C)nn(-c2nnc3c4ccccc4n(C)c3n2)c1C the results were MPTP block 0, DTT redox prof 0, L major viab 87*, T cruzi inh 39 and L major 1uM -28.
COc1cc(/C=N/n2cnnc2)ccc1OCCOc1ccccc1 was read as MPTP block -1, DTT redox prof -4, L major viab 37 and T cruzi inh 6.
Screening Cc1c(C(=O)C(=O)NCc2cccs2)c2ccccc2n1C returned MPTP block 1, DTT redox prof 1, L major viab -1, T cruzi inh -13 and Lipid droplet -5.
C[C@H]1CC[C@H]2C(=O)N3[C@H](c4ccccc4Br)[C@@H](C)CC[C@H]3C(=O)N2[C@@H]1c1ccccc1Br was read as DTT redox prof 1, L major viab 100*, T cruzi inh 45, Lipid droplet -24 and L major 1uM 16.
Fc1cccc(Cl)c1Cn1nnc(-c2ccc(N3CCOCC3)cc2)n1 was read as MPTP block 0, DTT redox prof 3, L major viab 1, T cruzi inh 13 and Lipid droplet 2.
Screening O=C(Nc1cccn(Cc2ccccc2)c1=O)NC1CCCCC1 returned MPTP block -1, DTT redox prof 0, L major viab 78*, T cruzi inh -4 and L major 1uM 4.
`Cc1onc(-c2ccccc2Cl)c1C(=O)Nc1ccccc1` gave MPTP block -1, DTT redox prof 0, L major viab -3, T cruzi inh -10 and Lipid droplet -17.
Screening CCOC(=O)c1ccc(NC(=S)N2CCSC2c2ccc(Cl)cc2)cc1 (stereo unspecified) returned MPTP block 20, DTT redox prof 0, L major viab 60*, T cruzi inh 0, Lipid droplet -30 and L major 1uM -11.
Screening O=C1C2C3C=CC(C4CC34)C2C(=O)N1/N=C/c1ccc(-c2ccc([N+](=O)[O-])cc2)o1 (stereo unspecified) returned MPTP block 4, DTT redox prof 0, L major viab 3, T cruzi inh 22 and Lipid droplet 5.
Cc1ccc(C(C)C)c(OCCNCCc2ccccc2)c1 was read as MPTP block 13, T cruzi inh 48 and Lipid droplet -2.
Screening CNCCCC1c2ccccc2C=Cc2ccccc21 returned MPTP block 50, DTT redox prof 0, L major viab 56*, T cruzi inh 6, Lipid droplet 13 and L major 1uM -9.
Cn1c(SCCN2CCCCC2)nnc1-c1ccccc1Br was read as MPTP block -1, DTT redox prof 3, L major viab 73*, T cruzi inh 11, Lipid droplet -4 and L major 1uM -2.
CSc1ccccc1NC(=O)Nc1cccc(F)c1 was read as MPTP block 45, DTT redox prof -1, L major viab 9, T cruzi inh 3 and Lipid droplet -3.
`CCN1C(=O)NC2=C(C(=O)c3ccccc32)C1c1ccccc1F` (stereo unspecified) gave MPTP block 0, DTT redox prof 0, L major viab 100*, T cruzi inh 10, Lipid droplet -1 and L major 1uM 29.
For CCc1nnc(NC(=O)CN2CCC(O)(c3ccccc3OC)CC2)s1 the results were MPTP block 0, DTT redox prof 1, L major viab -4 and T cruzi inh -28.
Screening COc1ccc(CCN(C)Cc2ccc(C(=O)Nc3ccccc3)cc2)cc1OC returned MPTP block 1, T cruzi inh 35 and Lipid droplet -12.
COc1ccc(N2CCN(CCC(=O)c3ccc4ccccc4c3)CC2)cc1 was read as MPTP block 0, T cruzi inh 40 and Lipid droplet 1.
Screening O=C(Nc1cc(S(=O)(=O)N2CCCCC2)ccc1Cl)c1ccc(F)cc1 returned MPTP block 0.
For CC(=O)N(c1cccc(Cl)c1)c1nc(C)cc(C)c1C#N the results were MPTP block 2, T cruzi inh -6 and Lipid droplet 1.
For CCOC(=O)c1nnn(-c2nonc2-n2cccc2)c1CCl the results were MPTP block 4, DTT redox prof 3, L major viab 100*, T cruzi inh -27 and L major 1uM 57*.
`CCCCCN(C(=O)CCC(=O)OCc1cccc(Br)c1)c1c(N)n(CCCC)c(=O)[nH]c1=O` gave MPTP block -1 and T cruzi inh 6.
Screening CC(=O)c1c(N2CCN(c3cccc(Cl)c3)CC2)nc(=S)n(-c2ccccc2)c1C returned MPTP block -1, DTT redox prof 2, L major viab 91*, T cruzi inh 25, Lipid droplet 8 and L major 1uM -9.
CCCCNc1cc(NC(C)=O)cc2cc(OC)c(OC)cc12 was read as MPTP block 3, DTT redox prof 0, L major viab 100*, T cruzi inh 4 and L major 1uM -19.
For CCCCc1c(-c2ccccc2OC)ncn1Cc1cccc(-c2ccccc2)c1 the results were MPTP block 31.
For CC(C)CCC(C)N=Cc1c(O)n(Cc2ccccc2)c(=O)c2ccccc12 (stereo unspecified) the results were MPTP block -1, DTT redox prof -15, L major viab 62*, T cruzi inh 39, Lipid droplet -21 and L major 1uM -2.
COc1ccc(OC2CCN(S(=O)(=O)c3ccccc3)CC2)cc1 was read as MPTP block 2, T cruzi inh -7 and Lipid droplet -6.
COc1ccccc1CNc1nc2ccccc2n1CCN1CCCCC1 was read as MPTP block 26, DTT redox prof 0, L major viab 61*, T cruzi inh 27 and L major 1uM 9.
